# Assay results of several laboratories.
# Organism: Pichia kudriavzevii
# Read-out: microbial growth
# Strain: ATCC6258
Structure (SMILES),method,time,MIC [mg/L]
CCCCCCCOc1c(OC)cc(NC(C)CCCN)c2nc(C(C)(C)C)cc(C)c12 (centres unmarked),,,5
C[C@@H]1[C@H](O)[C@@H](C)/C=C/C=C/C=C/C=C/C=C/C=C/C=C/[C@H](O[C@@H]2O[C@H](C)[C@@H](O)[C@H](N)[C@@H]2O)C[C@@H]2O[C@](O)(C[C@@H](O)C[C@@H](O)[C@H](O)CC[C@@H](O)C[C@@H](O)CC(=O)O[C@H]1C)C[C@H](O)[C@H]2C(=O)O,broth dilution,,0.5
C=C(C)[C@@H]1CC[C@]2(C(=O)O)CC[C@]3(C)[C@H](CC[C@@H]4[C@@]5(C)CC[C@H](O)C(C)(C)[C@@H]5CC[C@]43C)[C@@H]12,broth dilution,48 h,250
C[C@@H]1[C@H](O)[C@@H](C)/C=C/C=C/C=C/C=C/C=C/C=C/C=C/[C@H](O[C@@H]2O[C@H](C)[C@@H](O)[C@H](N)[C@@H]2O)C[C@@H]2O[C@](O)(C[C@@H](O)C[C@@H](O)[C@H](O)CC[C@@H](O)C[C@@H](O)CC(=O)O[C@H]1C)C[C@H](O)[C@H]2C(=O)O,,,1.25
CCCCCCCOc1c(OC)cc(NC(C)CCCNC(=O)C(N)C(C)CC)c2nc(C(C)(C)C)ccc12 (centres unmarked),,,10
CCCCCCCCCCCN1CCNCC1,broth dilution,48 h,7.8
CC1(C)CC[C@]2(C(=O)O)CC[C@]3(C)C(=CC[C@@H]4[C@@]5(C)CC[C@H](O)C(C)(C)[C@@H]5CC[C@]43C)[C@@H]2C1,broth dilution,48 h,500
CCCCCCCCCN1CCNCC1,broth dilution,48 h,31.3
CCCCCCOc1c(OC)cc(NC(C)CCCN)c2nc(C(C)(C)C)cc(C)c12 (centres unmarked),,,5
CCCCCN1CCN(CC(O)(Cn2cncn2)c2ccc(F)cc2F)CC1 (centres unmarked),broth dilution,48 h,> 31.3
OC(Cn1cncn1)(Cn1cncn1)c1ccc(F)cc1F,broth dilution,48 h,50
